Our source for the MIC50 values is ChEMBL document CHEMBL1123468, “Synthesis and antiviral activity of (E)-5-(2-bromovinyl)uracil and (E)-5-(2-bromovinyl)uridine” (1986).

One experiment concerns BSC-1. The experiment is described as follows: The compound was tested for its antiviral activity against HSV-1 (KOS) virus in BS-C-1A cell line. In kind it is functional, Cercopithecidae. The conditions noted are these: Chlorocebus aethiops. The procedure, abridged: (§1)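 Virus-induced cytopathogenicity in cell culture, scored microscopically. The value is the minimum concentration that cuts viral cytopathogenicity by 50%. Normal cell morphology was also checked microscopically at up to 400 μg/mL.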

The test system of experiment [1] is E6SM. The experiment is described as follows: The concentration required to reduce the cytopathogenicity of HSV-1 (KOS) in E6SM cell culture by 50% in absence of 0 ug/mL dThd. To be noted: Homo sapiens. In kind it is functional. The procedure, abridged: (§2)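 E6SM cells infected with HSV-1 (KOS), with dThd added to the culture medium at the stated concentration. The value is the minimum concentration that reduces viral cytopathogenicity by 50%.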
Background: Protection from cytopathic effect is a common read-out in antiviral testing.

Experiment [2] relates to E6SM. Briefly: The concentration required to reduce the cytopathogenicity of HSV-1 (KOS) in E6SM cell culture by 50% in presence of 0 ug/mL concentrations of 6-aminothymine. The format is functional. To be noted: Homo sapiens. In short, it runs like this:
(§3)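 E6SM cells infected with HSV-1 (KOS), with 6-aminothymine or benzylacyclouridine added to the medium at the stated concentration. The value is the minimum concentration that reduces viral cytopathogenicity by 50%.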

The subject of experiment [3] is E6SM. The experiment is described as follows: The compound was tested for its antiviral activity against vesicular stomatitis virus in E6SM cell culture. In kind it is functional. The conditions noted are these: Homo sapiens. The procedure, abridged:
as §1

Experiment [4] concerns E6SM. Briefly: The concentration required to reduce the cytopathogenicity of HSV-1 (KOS) in E6SM cell culture by 50% in absence of Urd. In kind it is functional. The conditions noted are these: Homo sapiens. In short, it runs like this:
(§4)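 E6SM cells infected with HSV-1 (KOS), with Urd or dUrd added alone or together with 6-aminothymine (50 μg/mL). The value is the minimum concentration that reduces viral cytopathogenicity by 50%.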

Experiment [5] concerns E6SM. The experiment is described as follows: The concentration required to reduce the cytopathogenicity of HSV-1 (KOS) in E6SM cell culture by 50% in presence of 10 ug/mL of Urd. In kind it is functional. To be noted: Homo sapiens. The procedure, abridged: as §4
For experiment [6], the system named is E6SM. The experiment is described as follows: The concentration required to reduce the cytopathogenicity of HSV-1 (KOS) in E6SM cell culture by 50% in presence of 300 ug/mL dThd. The conditions noted are these: Homo sapiens. In kind it is functional. In short, it runs like this:
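Thymidine (dThd) was added to the E6SM culture medium alongside the test compound, and cells were infected with HSV-1 strain KOS. The endpoint is the minimum inhibitory concentration that reduces viral cytopathogenicity by 50%. The cytopathogenicity inhibition procedure follows the earlier-described method.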

Experiment [7] has as its system E6SM. The experiment is described as follows: The concentration required to reduce the cytopathogenicity of HSV-1 (KOS) in E6SM cell culture by 50% in presence of 10 ug/mL concentrations of benzylacyclouridine. In kind it is functional, Homo sapiens. In short, it runs like this:
as §3

In experiment [8] the test system is E6SM. Briefly: The concentration required to reduce the cytopathogenicity of HSV-1 (KOS) in E6SM cell culture by 50% in presence of 100 ug/ml concentrations of 6-aminothymine. In kind it is functional. The conditions noted are these: Homo sapiens. In short, it runs like this:
as §3

In experiment [9] the test system is E6SM. The experiment is described as follows: The concentration required to reduce the cytopathogenicity of HSV-1 (KOS) in E6SM cell culture by 50% in presence of 4 ug/mL concentrations of 6-aminothymine. The format is functional. To be noted: Homo sapiens. In short, it runs like this: (§5)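 E6SM cultures were infected with HSV-1 strain KOS. 6-Aminothymine or benzylacyclouridine was present in the medium together with the test compound. The value is the minimum concentration giving 50% reduction of viral cytopathogenicity, scored by the earlier-described cytopathogenicity inhibition procedure.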

Experiment [10] concerns HeLa. Briefly: The concentration required to reduce the cytopathogenicity of HSV-1 (KOS) in HeLa cell culture by 50% in presence of 0 ug/mL concentrations of 6-aminothymine. In kind it is functional. To be noted: Homo sapiens.
The subject of experiment [11] is HeLa. The experiment is described as follows: The concentration required to reduce the cytopathogenicity of HSV-1 (KOS) in HeLa cell culture by 50% in presence of 100 ug/mL concentrations of 6-aminothymine. In kind it is functional. To be noted: Homo sapiens.
The next experiment deals with HSF (VGS). Briefly: The compound was tested for its antiviral activity against HSV-1 (KOS) virus in HSF (VGS) cell line. In kind it is functional. The conditions noted are these: Homo sapiens. The procedure, abridged:
as §1

In a further experiment the test system is M21. The experiment is described as follows: The compound was tested for its antiviral activity against HSV-1 (KOS) virus M-21 (GM137) cell line. In kind it is functional. To be noted: Homo sapiens. The procedure, abridged: as §1
A short description of experiment [12]: The concentration required to reduce the cytopathogenicity of HSV-1 (KOS) in PRK cell culture 0 ug/mL specified concentrations of 6-aminothymine. The format is functional. The conditions noted are these: Oryctolagus cuniculus.
The nature of experiment [13]: The concentration required to reduce the cytopathogenicity of HSV-1 (KOS) in PRK cell culture by 50% in presence of 100 ug/mL concentrations of 6-aminothymine. The conditions noted are these: Oryctolagus cuniculus. In kind it is functional. In short, it runs like this: (§6)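 The cells were primary rabbit kidney (PRK) cultures infected with HSV-1 strain KOS, with 6-aminothymine co-present in the medium. The value is the minimum inhibitory concentration that reduces viral cytopathogenicity by 50%, using the previously described cytopathogenicity inhibition method.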

The nature of experiment [14]: The concentration required to reduce the cytopathogenicity of HSV-1 (KOS) in PRK cell culture by 50% in presence of 20 ug/mL concentrations of 6-aminothymine. To be noted: Oryctolagus cuniculus. The format is functional. In short, it runs like this:
as §6

Experiment [15] in a line: The concentration required to reduce the cytopathogenicity of HSV-1 (KOS) in PRK cell culture by 50% in presence of 4 ug/mL concentrations of 6-aminothymine. The format is functional. The conditions noted are these: Oryctolagus cuniculus. In short, it runs like this: as §6
The subject of experiment [16] is HeLa. The experiment is described as follows: The concentration required to reduce the cytopathogenicity of HSV-1 (KOS) in HeLa cell culture by 50% in presence of 4 ug/mL concentrations of 6-aminothymine. The format is functional. To be noted: Homo sapiens.
For experiment [17], the system named is E6SM. Briefly: The concentration required to reduce the cytopathogenicity of HSV-1 (KOS) in E6SM cell culture by 50% in presence of 10 ug/mL of dUrd and 50 ug/mL of 6-aminothymine. The format is functional. The conditions noted are these: Homo sapiens. In short, it runs like this: as §4
Experiment [18] concerns E6SM. The experiment is described as follows: The concentration required to reduce the cytopathogenicity of HSV-1 (KOS) in E6SM cell culture by 50% in presence of 20 ug/mL concentrations of 6-aminothymine. The format is functional. To be noted: Homo sapiens. In short, it runs like this:
as §3

Experiment [19] has as its system HeLa. The experiment is described as follows: The concentration required to reduce the cytopathogenicity of HSV-1 (KOS) in HeLa cell culture by 50% in presence of 20 ug/mL concentrations of 6-aminothymine. In kind it is functional. The conditions noted are these: Homo sapiens.
Experiment [20] relates to E6SM. Briefly: The concentration required to reduce the cytopathogenicity of HSV-1 (KOS) in E6SM cell culture by 50% in absence of dThd. In kind it is functional. To be noted: Homo sapiens. In short, it runs like this:
as §2

Experiment [21] deals with E6SM. The experiment is described as follows: The concentration required to reduce the cytopathogenicity of HSV-1 (KOS) in E6SM cell culture by 50% in presence 0 ug/mL of 50 ug/mL of 6-aminothymine. In kind it is functional. To be noted: Homo sapiens. In short, it runs like this:
as §3

Experiment [22] deals with E6SM. The experiment is described as follows: The concentration required to reduce the cytopathogenicity of HSV-1 (KOS) in E6SM cell culture by 50% in presence of specified concentrations of 6-aminothymine. The format is functional. To be noted: Homo sapiens. The procedure, abridged:
as §5

In experiment [23] the test system is E6SM. Briefly: The concentration required to reduce the cytopathogenicity of HSV-1 (KOS) in E6SM cell culture by 50% in presence of specified concentrations of benzylacyclouridine. The format is functional, Homo sapiens. The procedure, abridged: as §5
For experiment [24], the system named is HeLa. The experiment is described as follows: The concentration required to reduce the cytopathogenicity of HSV-1 (KOS) in HeLa cell culture by 50% in presence of specified concentrations of 6-aminothymine. The format is functional, Homo sapiens.
Experiment [25] can be described thus: The concentration required to reduce the cytopathogenicity of HSV-1 (KOS) in PRK cell culture by 50% in presence of specified concentrations of 6-aminothymine. The format is functional, Oryctolagus cuniculus. In short, it runs like this: as §6

≈ marks a conversion by molar mass, not a printed value. Where “and” joins values, the source holds several entries; their conditions need not be identical. Identical values can stand only once.

Consider `Oc1ncc(/C=C/Br)c(O)n1`, for which the MIC50 is > 400 µg/mL against BSC-1; 7 µg/mL (≈ 32.3 µM) in the experiment on E6SM [1]; 7 µg/mL in the experiment with E6SM [2]; > 400 µg/mL against E6SM [3]; 4 µg/mL (≈ 18.4 µM) in the experiment on E6SM [4]; 7 µg/mL with E6SM [5]. Further, the MIC50 in the experiment on E6SM [6] was > 400 µg/mL; in the experiment with E6SM [7] it was 4 µg/mL; in the experiment with E6SM [7] (Homo sapiens, read-out: MIC50), 4 µg/mL; in the experiment on E6SM [8], > 400 µg/mL; with E6SM [9] it was > 400 µg/mL; with HeLa [10] it was 2 µg/mL. The MIC50 was > 200 µg/mL in the experiment with HeLa [11]; 7 µg/mL (≈ 32.3 µM) with HSF (VGS); 1 µg/mL (≈ 4.61 µM) with M21; > 400 µg/mL in [12]; > 400 µg/mL in [13]; > 400 µg/mL in experiment [14]. For the same molecule, the MIC50 is > 400 µg/mL in experiment [15]; > 200 µg/mL with HeLa [16]; 10 µg/mL with E6SM [17]; > 400 µg/mL with E6SM [18]; > 200 µg/mL in the experiment on HeLa [19].

As to `O=c1[nH]c(=O)n([C@H]2C[C@H](O)[C@@H](CO)O2)cc1/C=C/Br` [BRIVUDINE], the MIC50 against BSC-1 is 0.2 µg/mL (≈ 0.6 µM); against E6SM [3], > 400 µg/mL; with E6SM [4], 0.02 µg/mL (≈ 0.06 µM); against E6SM [20] it was 0.02 µg/mL (≈ 0.06 µM); against E6SM [21] it was 0.02 µg/mL (≈ 0.06 µM); with E6SM [5], 0.04 µg/mL. Besides, the MIC50 in the experiment on E6SM [6] is > 400 µg/mL; with E6SM [22], 0.02 µg/mL; in the experiment with E6SM [23], 0.02 µg/mL; in the experiment with E6SM [23] (Homo sapiens, read-out: MIC50), 0.04 µg/mL; in the experiment with HeLa [24] it was 0.01 µg/mL and 0.02 µg/mL; with HeLa [24] (Homo sapiens, read-out: MIC50), 0.01 µg/mL. For the same molecule, the MIC50 is 0.04 µg/mL (≈ 0.12 µM) in the experiment on HSF (VGS); 0.01 µg/mL in experiment [25]; 0.01 µg/mL in experiment [25] (Oryctolagus cuniculus, read-out: MIC50); 0.02 µg/mL in the experiment with E6SM [17].
